{"source": "ChEMBL document CHEMBL1148734", "about": "“Structure-activity relationships of phenyl-furanyl-rhodanines as inhibitors of RNA polymerase with antibacterial activity on biofilms” (J Med Chem, 2007)", "note": "The source made the active and inactive calls. The rule behind the calls is not given here."}
{"tested_on": "Escherichia coli", "assay": "Antibacterial activity against Escherichia coli tolC CGSC 5633", "format": "functional", "details": "not given", "units": {"MIC": "µg/mL"}}
{"smiles": "C=CCN1C(=O)/C(=C/c2ccc(-c3ccc(O)cc3)o2)SC1=S", "MIC": 3.13}
{"smiles": "C=CCN1C(=O)/C(=C/c2c[nH]c3c(C(=O)O)cccc23)SC1=S", "MIC": "≥ 100"}
{"smiles": "C=CCN1C(=O)/C(=C/c2ccc(-c3ccc(C(=O)O)c(Cl)c3)o2)SC1=S", "MIC": 25}
{"smiles": "O=C(O)c1ccc(/C=C2\\SC(=S)N(Cc3ccco3)C2=O)cc1", "MIC": "≥ 100"}
{"smiles": "C=CCN1C(=O)/C(=C/c2ccc(C)o2)SC1=S", "MIC": "≥ 100"}
{"smiles": "C=CCN1C(=O)/C(=C/c2cccc(-c3cccc(C(=O)O)c3)c2)SC1=S", "MIC": "≥ 100"}
{"smiles": "C=CCN1C(=O)/C(=C/c2ccc(-c3ccc(C(=O)O)cc3)o2)SC1=S", "MIC": 12.5}
{"target": "Albumin (Homo sapiens, UniProt P02768)", "sequence (P02768 whole entry)": "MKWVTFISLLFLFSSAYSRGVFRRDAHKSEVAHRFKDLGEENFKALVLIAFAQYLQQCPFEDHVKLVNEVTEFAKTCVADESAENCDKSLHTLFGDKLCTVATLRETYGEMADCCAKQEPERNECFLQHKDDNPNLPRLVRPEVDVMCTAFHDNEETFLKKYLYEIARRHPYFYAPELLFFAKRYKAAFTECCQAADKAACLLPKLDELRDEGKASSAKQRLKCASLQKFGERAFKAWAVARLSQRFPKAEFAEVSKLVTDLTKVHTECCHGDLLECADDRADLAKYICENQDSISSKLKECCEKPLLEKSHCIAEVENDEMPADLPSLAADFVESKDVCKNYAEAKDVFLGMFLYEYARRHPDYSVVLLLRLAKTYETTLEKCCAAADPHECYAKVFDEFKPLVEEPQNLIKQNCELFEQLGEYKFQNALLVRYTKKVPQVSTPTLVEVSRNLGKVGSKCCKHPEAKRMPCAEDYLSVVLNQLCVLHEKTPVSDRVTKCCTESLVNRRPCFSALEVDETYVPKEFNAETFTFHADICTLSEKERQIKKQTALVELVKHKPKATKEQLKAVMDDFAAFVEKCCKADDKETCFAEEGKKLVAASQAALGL", "assay": "Binding affinity to HSA by SPR method", "format": "ADME", "details": "isolated protein", "procedure,_shortened": "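SPR at 25 °C; HSA amine-coupled on CM5 chip (9000–11 000 RU). Compounds at 50 µM in PBS with 5% DMSO, 30 µL/min, duplicate 60 s injections over HSA and reference surfaces. Double referencing with buffer blanks; DMSO bulk correction from calibration curve (4.5–5.8% DMSO).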"}
{"smiles": "C=CCN1C(=O)/C(=C/c2ccc(-c3ccc(C(=O)O)c(Cl)c3)o2)SC1=S", "Activity": "Active"}
{"smiles": "C=CCN1C(=O)/C(=C/c2ccc(-c3ccc(C(=O)O)cc3)o2)SC1=S", "Activity": "Active"}
{"tested_on": "Staphylococcus epidermidis", "assay": "Antibacterial activity against Staphylococcus epidermidis CIP 105777", "format": "functional", "details": "not given", "units": {"MIC": "µg/mL"}}
{"smiles": "C=CCN1C(=O)/C(=C/c2ccc(-c3ccc(O)cc3)o2)SC1=S", "MIC": 12.5}
{"smiles": "C=CCN1C(=O)/C(=C/c2c[nH]c3c(C(=O)O)cccc23)SC1=S", "MIC": 25}
{"smiles": "C=CCN1C(=O)/C(=C/c2ccc(-c3ccc(C(=O)O)c(Cl)c3)o2)SC1=S", "MIC": 6.25}
{"smiles": "O=C(O)c1ccc(/C=C2\\SC(=S)N(Cc3ccco3)C2=O)cc1", "MIC": "≥ 100"}
{"smiles": "C=CCN1C(=O)/C(=C/c2ccc(C)o2)SC1=S", "MIC": "≥ 100"}
{"smiles": "C=CCN1C(=O)/C(=C/c2cccc(-c3cccc(C(=O)O)c3)c2)SC1=S", "MIC": 25}
{"smiles": "C=CCN1C(=O)/C(=C/c2ccc(-c3ccc(C(=O)O)cc3)o2)SC1=S", "MIC": 3.13}
{"tested_on": "Staphylococcus aureus", "assay": "Antibacterial activity against Staphylococcus aureus CIP 76.25", "format": "functional", "details": "not given", "units": {"MIC": "µg/mL"}}
{"smiles": "C=CCN1C(=O)/C(=C/c2ccc(-c3ccc(O)cc3)o2)SC1=S", "MIC": 6.25}
{"smiles": "C=CCN1C(=O)/C(=C/c2c[nH]c3c(C(=O)O)cccc23)SC1=S", "MIC": 50}
{"smiles": "C=CCN1C(=O)/C(=C/c2ccc(-c3ccc(C(=O)O)c(Cl)c3)o2)SC1=S", "MIC": 50}
{"smiles": "C=CCN1C(=O)/C(=C/c2cccc(-c3cccc(C(=O)O)c3)c2)SC1=S", "MIC": "≥ 100"}
{"smiles": "C=CCN1C(=O)/C(=C/c2ccc(-c3ccc(C(=O)O)cc3)o2)SC1=S", "MIC": "≥ 100"}
{"tested_on": "CHO", "assay": "Cytotoxicity against CHO cells", "format": "cell-based, Cricetulus griseus", "details": "chinese hamster", "procedure,_shortened": "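CHO cells grown in RPMI with 5% fetal calf serum, then exposed to compounds 24 h at 37 °C without serum. MTT added at 300 µg/mL final, 3 h at 37 °C dark; acidified isopropanol added, 1 h at room temperature; OD at 595 nm.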"}
{"smiles": "C=CCN1C(=O)/C(=C/c2ccc(-c3ccc(O)cc3)o2)SC1=S", "Activity": ">= 100 ug ml-1"}
{"smiles": "C=CCN1C(=O)/C(=C/c2c[nH]c3c(C(=O)O)cccc23)SC1=S", "Activity": ">= 100 ug ml-1"}
{"smiles": "C=CCN1C(=O)/C(=C/c2ccc(-c3ccc(C(=O)O)c(Cl)c3)o2)SC1=S", "Activity": ">= 100 ug ml-1"}
{"smiles": "C=CCN1C(=O)/C(=C/c2cccc(-c3cccc(C(=O)O)c3)c2)SC1=S", "Activity": ">= 100 ug ml-1"}
{"smiles": "C=CCN1C(=O)/C(=C/c2ccc(-c3ccc(C(=O)O)cc3)o2)SC1=S", "Activity": ">= 100 ug ml-1"}
{"tested_on": "Staphylococcus epidermidis", "assay": "Antibacterial activity against Staphylococcus epidermidis RP62A", "format": "functional", "details": "not given", "units": {"MIC": "µg/mL"}}
{"smiles": "C=CCN1C(=O)/C(=C/c2ccc(-c3ccc(O)cc3)o2)SC1=S", "MIC": 12.5}
{"smiles": "C=CCN1C(=O)/C(=C/c2c[nH]c3c(C(=O)O)cccc23)SC1=S", "MIC": 25}
{"smiles": "C=CCN1C(=O)/C(=C/c2ccc(-c3ccc(C(=O)O)c(Cl)c3)o2)SC1=S", "MIC": 6.25}
{"smiles": "C=CCN1C(=O)/C(=C/c2cccc(-c3cccc(C(=O)O)c3)c2)SC1=S", "MIC": 25}
{"smiles": "C=CCN1C(=O)/C(=C/c2ccc(-c3ccc(C(=O)O)cc3)o2)SC1=S", "MIC": 3.13}
{"tested_on": "Staphylococcus aureus", "assay": "Antibacterial activity against multidrug resistant Staphylococcus aureus 49589", "format": "functional", "details": "not given", "procedure,_shortened": "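Broth microdilution MIC following CLSI. Compounds were predissolved in DMSO and tested as serial 2-fold dilutions at final 100 to 0.4 µg/mL. Inoculum was 5 × 10⁵ CFU/mL, and plates were read after 18 h at 37 °C.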", "units": {"MIC": "µg/mL"}}
{"smiles": "C=CCN1C(=O)/C(=C/c2ccc(-c3ccc(O)cc3)o2)SC1=S", "MIC": 25}
{"smiles": "C=CCN1C(=O)/C(=C/c2c[nH]c3c(C(=O)O)cccc23)SC1=S", "MIC": 50}
{"smiles": "C=CCN1C(=O)/C(=C/c2ccc(-c3ccc(C(=O)O)c(Cl)c3)o2)SC1=S", "MIC": 50}
{"smiles": "C=CCN1C(=O)/C(=C/c2cccc(-c3cccc(C(=O)O)c3)c2)SC1=S", "MIC": 25}
{"smiles": "C=CCN1C(=O)/C(=C/c2ccc(-c3ccc(C(=O)O)cc3)o2)SC1=S", "MIC": "≥ 100"}
{"tested_on": "Staphylococcus epidermidis", "assay": "Antibacterial activity against Staphylococcus epidermidis 40004", "format": "functional", "details": "not given", "units": {"MIC": "µg/mL"}}
{"smiles": "C=CCN1C(=O)/C(=C/c2ccc(-c3ccc(O)cc3)o2)SC1=S", "MIC": 12.5}
{"smiles": "C=CCN1C(=O)/C(=C/c2c[nH]c3c(C(=O)O)cccc23)SC1=S", "MIC": 25}
{"smiles": "C=CCN1C(=O)/C(=C/c2ccc(-c3ccc(C(=O)O)c(Cl)c3)o2)SC1=S", "MIC": 6.25}
{"smiles": "C=CCN1C(=O)/C(=C/c2cccc(-c3cccc(C(=O)O)c3)c2)SC1=S", "MIC": 50}
{"smiles": "C=CCN1C(=O)/C(=C/c2ccc(-c3ccc(C(=O)O)cc3)o2)SC1=S", "MIC": 6.25}
{"tested_on": "Staphylococcus epidermidis", "assay": "Antibacterial activity against Staphylococcus epidermidis 48155", "format": "functional", "details": "not given", "units": {"MIC": "µg/mL"}}
{"smiles": "C=CCN1C(=O)/C(=C/c2ccc(-c3ccc(O)cc3)o2)SC1=S", "MIC": 12.5}
{"smiles": "C=CCN1C(=O)/C(=C/c2c[nH]c3c(C(=O)O)cccc23)SC1=S", "MIC": 25}
{"smiles": "C=CCN1C(=O)/C(=C/c2ccc(-c3ccc(C(=O)O)c(Cl)c3)o2)SC1=S", "MIC": 12.5}
{"smiles": "C=CCN1C(=O)/C(=C/c2cccc(-c3cccc(C(=O)O)c3)c2)SC1=S", "MIC": 50}
{"smiles": "C=CCN1C(=O)/C(=C/c2ccc(-c3ccc(C(=O)O)cc3)o2)SC1=S", "MIC": 3.13}
{"tested_on": "Streptococcus pneumoniae", "assay": "Antibacterial activity against Streptococcus pneumoniae CIP 103566", "format": "functional", "details": "not given", "units": {"MIC": "µg/mL"}}
{"smiles": "C=CCN1C(=O)/C(=C/c2ccc(-c3ccc(O)cc3)o2)SC1=S", "MIC": 25}
{"smiles": "C=CCN1C(=O)/C(=C/c2c[nH]c3c(C(=O)O)cccc23)SC1=S", "MIC": 50}
{"smiles": "C=CCN1C(=O)/C(=C/c2ccc(-c3ccc(C(=O)O)c(Cl)c3)o2)SC1=S", "MIC": 12.5}
{"smiles": "C=CCN1C(=O)/C(=C/c2cccc(-c3cccc(C(=O)O)c3)c2)SC1=S", "MIC": "≥ 100"}
{"smiles": "C=CCN1C(=O)/C(=C/c2ccc(-c3ccc(C(=O)O)cc3)o2)SC1=S", "MIC": "≥ 100"}
{"tested_on": "not listed separately", "assay": "Inhibition of Escherichia coli RNA polymerase sigma-70 factor", "details": "not given", "units": {"IC50": "µM"}}
{"smiles": "O=C(O)c1ccc(/C=C2\\SC(=S)N(Cc3ccco3)C2=O)cc1", "IC50": 87}
{"smiles": "C=CCN1C(=O)/C(=C/c2ccc(C)o2)SC1=S", "IC50": "≥ 100"}
{"tested_on": "Clostridioides difficile", "assay": "Antibacterial activity against Clostridium difficile DSM 1296", "format": "functional", "details": "not given", "units": {"MIC": "µg/mL"}}
{"smiles": "C=CCN1C(=O)/C(=C/c2ccc(-c3ccc(O)cc3)o2)SC1=S", "MIC": 50}
{"smiles": "C=CCN1C(=O)/C(=C/c2c[nH]c3c(C(=O)O)cccc23)SC1=S", "MIC": 25}
{"smiles": "C=CCN1C(=O)/C(=C/c2ccc(-c3ccc(C(=O)O)c(Cl)c3)o2)SC1=S", "MIC": 12.5}
{"smiles": "C=CCN1C(=O)/C(=C/c2cccc(-c3cccc(C(=O)O)c3)c2)SC1=S", "MIC": 12.5}
{"smiles": "C=CCN1C(=O)/C(=C/c2ccc(-c3ccc(C(=O)O)cc3)o2)SC1=S", "MIC": "≥ 100"}
{"tested_on": "Escherichia coli", "assay": "Inhibition of RNA polymerase sigma-70 transcription in Escherichia coli at 10 uM", "format": "functional", "details": "not given", "units": {"inhibition at 10 µM": "%"}}
{"smiles": "C=CCN1C(=O)/C(=C/c2ccc(-c3ccc(O)cc3)o2)SC1=S", "inhibition at 10 µM": 84}
{"smiles": "C=CCN1C(=O)/C(=C/c2c[nH]c3c(C(=O)O)cccc23)SC1=S", "inhibition at 10 µM": 95}
{"smiles": "C=CCN1C(=O)/C(=C/c2ccc(-c3ccc(C(=O)O)c(Cl)c3)o2)SC1=S", "inhibition at 10 µM": 100}
{"smiles": "O=C(O)c1ccc(/C=C2\\SC(=S)N(Cc3ccco3)C2=O)cc1", "inhibition at 10 µM": 5}
{"smiles": "C=CCN1C(=O)/C(=C/c2ccc(C)o2)SC1=S", "inhibition at 10 µM": 3}
{"smiles": "C=CCN1C(=O)/C(=C/c2cccc(-c3cccc(C(=O)O)c3)c2)SC1=S", "inhibition at 10 µM": 26}
{"smiles": "C=CCN1C(=O)/C(=C/c2ccc(-c3ccc(C(=O)O)cc3)o2)SC1=S", "inhibition at 10 µM": 98}
{"tested_on": "Escherichia coli", "assay": "Antibacterial activity against Escherichia coli tolC CGSC 5633 in presence of 1% HSA", "format": "functional, organism-based", "details": "not given"}
{"smiles": "C=CCN1C(=O)/C(=C/c2ccc(-c3ccc(C(=O)O)c(Cl)c3)o2)SC1=S", "Activity": "inactive"}
{"smiles": "C=CCN1C(=O)/C(=C/c2ccc(-c3ccc(C(=O)O)cc3)o2)SC1=S", "Activity": "inactive"}
{"tested_on": "Bacillus anthracis", "assay": "Antibacterial activity against Bacillus anthracis 9131", "format": "functional", "details": "not given", "units": {"MIC": "µg/mL"}}
{"smiles": "C=CCN1C(=O)/C(=C/c2ccc(-c3ccc(O)cc3)o2)SC1=S", "MIC": 6.25}
{"smiles": "C=CCN1C(=O)/C(=C/c2c[nH]c3c(C(=O)O)cccc23)SC1=S", "MIC": 12.5}
{"smiles": "C=CCN1C(=O)/C(=C/c2ccc(-c3ccc(C(=O)O)c(Cl)c3)o2)SC1=S", "MIC": 3.13}
{"smiles": "C=CCN1C(=O)/C(=C/c2cccc(-c3cccc(C(=O)O)c3)c2)SC1=S", "MIC": 12.5}
{"smiles": "C=CCN1C(=O)/C(=C/c2ccc(-c3ccc(C(=O)O)cc3)o2)SC1=S", "MIC": 3.13}
